The results in this text go back to ChEMBL document CHEMBL1131025, “14-Desoxy analogues of naltrindole and 7-spiroindanyloxymorphone: the role of the 14-hydroxy group at delta opioid receptors” (J Med Chem, 1998).

For assay [1], the species on record is Cavia porcellus. The assay is described as follows: (§1) Agonist activity (ability to decrease the twitch height of the electrically stimulated smooth muscle) in electrically stimulated guinea pig ileum(GPI). It is filed as functional, Muscle tissue. The procedure, abridged: (§2)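 Electrically stimulated guinea pig ileum. Agonism read as a drop in twitch height. Compounds were first tested at 1 μM. Full agonists were then run at 4-6 concentrations to build a dose-response curve and give the IC50 for half-maximal response (n ≥ 3). Partial responders were reported as percent of maximal agonist response.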

For assay [2], the target named is Kappa-type opioid receptor (Cavia porcellus) (UniProt P41144). The assay is described as follows: Antagonistic activity expressed as IC50 ratio against ethylketazocine (EK) Opioid receptor kappa 1 in smooth muscle preparations. It is filed as functional. The procedure, abridged:
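Electrically stimulated guinea pig ileum. The preparation was preincubated 15 min with test compound (100 nM) before challenge with a standard agonist: morphine for μ, ethylketazocine for κ. The ratio is agonist IC50 with antagonist divided by control IC50 of agonist alone (n ≥ 3).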

The species entered for the next assay is Mus musculus. The assay is described as follows: Agonist vas deferens(MVD). It is filed as functional. A digest of the protocol: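 Electrically stimulated mouse vas deferens. Agonism read as a drop in twitch height. Compounds were first tested at 1 μM. Full agonists were then run at 4-6 concentrations to build a dose-response curve and give the IC50 for half-maximal response (n ≥ 3). Partial responders were reported as percent of maximal agonist response.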

Assay [3] is filed under the species Cavia porcellus. The assay is described as follows: Antagonist potency (Ke) was evaluated in guinea pig ileum(GPI). Type of assay: functional. A digest of the protocol: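 Antagonist potency came from IC50-ratio tests in which smooth muscle was preincubated 15 min with antagonist before agonist challenge.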
The species named for assay [4] is Cavia porcellus. The assay is described as follows: Agonist activity (ability to decrease the twitch height of the electrically stimulated smooth muscle) in electrically stimulated guinea pig ileum (GPI). Type of assay: functional. A digest of the protocol:
as §2

Assay [5] addresses Delta-type opioid receptor (Mus musculus) (UniProt P32300). The assay is described as follows: Antagonistic activity expressed as IC50 ratio against DADLE-Opioid receptor delta 1 in smooth muscle preparations of mouse vas deferens(MVD). Type of assay: functional. A digest of the protocol: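 Electrically stimulated mouse vas deferens. The preparation was preincubated 15 min with test compound (100 nM) before challenge with the standard δ agonist DADLE. The ratio is DADLE IC50 with antagonist divided by control IC50 of DADLE alone (n ≥ 3).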

The species named for assay [6] is Cavia porcellus. The assay is described as §1. Type of assay: functional, organism-based. The following applies: Muscle tissue. The procedure, abridged: as §2

Chain of Delta-type opioid receptor (Mus musculus) (P32300 whole entry): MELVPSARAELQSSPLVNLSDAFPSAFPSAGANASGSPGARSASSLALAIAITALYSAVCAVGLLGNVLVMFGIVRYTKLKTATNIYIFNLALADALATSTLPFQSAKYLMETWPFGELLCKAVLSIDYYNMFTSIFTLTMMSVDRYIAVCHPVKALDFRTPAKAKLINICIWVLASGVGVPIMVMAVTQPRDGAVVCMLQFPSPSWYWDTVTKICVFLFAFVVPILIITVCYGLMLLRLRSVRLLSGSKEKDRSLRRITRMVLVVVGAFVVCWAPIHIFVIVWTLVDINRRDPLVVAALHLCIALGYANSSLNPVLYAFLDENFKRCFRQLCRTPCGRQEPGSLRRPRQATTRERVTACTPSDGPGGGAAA
Chain of Kappa-type opioid receptor (Cavia porcellus) (P41144 whole entry): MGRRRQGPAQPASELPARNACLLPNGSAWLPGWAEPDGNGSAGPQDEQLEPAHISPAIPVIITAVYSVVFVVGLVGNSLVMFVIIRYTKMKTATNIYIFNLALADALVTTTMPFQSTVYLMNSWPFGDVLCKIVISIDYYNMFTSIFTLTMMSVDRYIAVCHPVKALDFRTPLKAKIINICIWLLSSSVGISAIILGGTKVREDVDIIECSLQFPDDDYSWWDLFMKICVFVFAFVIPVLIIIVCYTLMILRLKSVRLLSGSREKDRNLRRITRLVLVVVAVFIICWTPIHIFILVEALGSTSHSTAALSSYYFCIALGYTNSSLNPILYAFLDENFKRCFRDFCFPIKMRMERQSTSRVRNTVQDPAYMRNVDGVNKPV

Consider `CN1CC[C@]23c4c5ccc(O)c4O[C@H]2C(=O)C2(Cc4ccccc4C2)C[C@@]3(O)[C@H]1C5` [SPIROINDANYLOXYMORPHONE], for which the Max response in the assay filed under Cavia porcellus [1] amounted to 55%. The IC50 ratio in assay [2] came to 1.

`Oc1ccc2c3c1O[C@H]1c4[nH]c5ccccc5c4C[C@@]4(O)[C@@H](C2)N(CC2CC2)CC[C@]314` [NALTRINDOLE]: the Max response in the assay filed under Cavia porcellus [1] is reported as 7.6%; in the assay filed under Mus musculus it was 37.1%.

As for `Oc1ccc2c3c1O[C@H]1c4[nH]c5ccccc5c4CC4C(C2)N(CC2CC2)CCC341` (some centres not stated), in the assay listed under Cavia porcellus [3], the Ke worked out at 2.98. Also, the Max response was 16.85% in the assay listed under Cavia porcellus [4] and 22.6% in the assay filed under Mus musculus. For the same molecule, the IC50 ratio is 1.64 in assay [2] and 34.6 in assay [5].

The molecule `CN1CCC23c4c5ccc(O)c4O[C@H]2C(=O)C2(Cc4ccccc4C2)CC3C1C5` (some centres not stated) showed a Max response in the assay filed under Mus musculus of 58.6%. Moreover, the IC50 ratio in assay [5] amounted to 0.85. Also, the IC50 (commonly the point on the concentration scale where inhibition reaches its midpoint) in the assay listed under Cavia porcellus [6] amounted to 153 nM.
